Measurements published in ChEMBL document CHEMBL1146104, “Synthesis and transdermal penetration-enhancing activity of carbonic and carbamic acid esters--comparison with transkarbam 12” (Bioorg Med Chem Lett, 2006).

Legend:
Assay type in all cases: ADME, organism-based
Conditions in all cases: pig
Sus scrofa [1] = species on record: Sus scrofa; experiment: Enhancement of theophylline transdermal penetration through porcine ear skin using Franz diffusion cell in isopropylmyristate medium relative to control
In short: (§1)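 Theophylline permeation from donor samples with and without enhancer (control lacks enhancer); acceptor-phase theophylline quantified by HPLC. Cumulative amounts (μg/cm2) plotted against time to derive flux (μg/cm2/h). Value is the enhancement ratio: flux with enhancer divided by flux of control. Significance p < 0.05 versus control.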

Sus scrofa [2] = species on record: Sus scrofa; experiment: Enhancement of theophylline transdermal penetration through porcine ear skin using Franz diffusion cell in propylene glycol/water medium relative to control; in short: as §1
Sus scrofa [3] = species on record: Sus scrofa; experiment: Enhancement of theophylline transdermal penetration through porcine ear skin using Franz diffusion cell in water medium relative to control; in short: as §1

| Ratio (Sus scrofa [1]) | Ratio (Sus scrofa [2]) | Ratio (Sus scrofa [3]) | Structure (SMILES) |
| --- | --- | --- | --- |
| 1.15 | 1.11 | 1.7 | CCCCCCCCCCCCNC(=O)CCC(C)OC(=O)OCCCCCCCCCCCC (configuration not stated) |
| 1.01 | 1.52 | 1.83 | CCCCCCCCCCCCOC(=O)CCCCCNC(=O)OCC |
| 1.49 | 1.24 | 0.8 | CCCCCCCCCCCCOC(=O)CCCCCCOC(=O)OCCCCCC(=O)OCCCCCCCCCCCC |
| 1.29 | 2.63 | 2.27 | CCCCCCCCCCCCOC(=O)CCCCCNC(=O)OCCCCCC(=O)OCCCCCCCCCCCC |
| 1.23 | 3.29 | 0.91 | CCCCCCCCCCCCNC(=O)CCCCCOC(=O)OCCCCCC(=O)NCCCCCCCCCCCC |
| 1.39 | 3.7 | 1.76 | CCCCCCCCCCCCOC(=O)CCCCCOC(=O)OCCCCCC(=O)OCCCCCCCCCCCC |
| 6.56 | 22.8 | 1.9 | CCCCCCCCCCCCOC(=O)CCCCCN.CCCCCCCCCCCCOC(=O)CCCCCNC(=O)O [TRANSKARBAM 12] |
| 1.07 | 2.13 | 2.4 | CCCCCCCCCCCCOC(=O)CCCCCOC(=O)OCC |
| 0.57 | 0.47 | 0.77 | CCCCCCCCCCCCOC(=O)CCCCCNC(=O)OCCCCCCCCCCCC |
| 1.07 | 1.02 | 1.22 | CCCCCCCCCCCCOC(=O)CCCCCCOC(=O)NCCCCCC(=O)OCCCCCCCCCCCC |
| 1.77 | 1.45 | 1.48 | CCCCCCCCCCCCNC(=O)CCC(C)OC(=O)OCC (configuration not stated) |
| 1.75 | 1.36 | 3.37 | CCCCCCCCCCNC(=O)CCCCCOC(=O)OCC |
| 1.48 | 2.66 | 1.13 | CCCCCCCCCCCCOC(=O)OCCCCCC(=O)NCCCCCCCCCC |
| 1.29 | 1.13 | 2.49 | CCCCCCCCCCCCOC(=O)CCCCCOC(=O)OCCCCCCCCCCCC |
